Residues, ends and D or L forms follow the SMILES beside them.
System: human primary fibroblasts
Test: WST-1 cell viability assay in fibroblasts
Format: cell-based
Settings: 0.1–20 μM, 24 h treatment; highest concentration
In short: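 Primary human fibroblasts (GM04390) grown in high-glucose DMEM with 10% heat-inactivated FBS and antibiotics at 3% O2, 5% CO2, 37 °C. Seeded at 100 000 cells/mL, switched to Optimem after 24 h, then given 0.1–20 μM test compound or DMSO at 48 h. After about 24 h, incubated 4 h with 10% WST-1 reagent; absorbance read at 450 nm.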

C[C@H](NC(=O)[C@H](Cc1ccc(O)cc1)NC(=O)[C@H](Cc1ccc(O)cc1)NC(=O)[C@@H]1CCCN1C(=O)[C@@H]1CCCN1C(=O)[C@@H]1CCCN1C(=O)[C@@H]1CCCN1C(=O)[C@H](CCCNC(=N)N)NC(=O)[C@H](CCCNC(=N)N)NC(=O)[C@@H](N)CCCNC(=N)N)C(=O)O [Compound 2, RRR-PPPP-YYA-OH] (H-RRRPPPPYYA-OH)
cytotoxic effects (cell viability, WST-1): did not exert any cytotoxic effects
